TMEM16A inh: blocks the mouse calcium-activated chloride channel TMEM16A; normalized B-score (activity score, 25-100; higher = stronger inhibition) at 10 µM; 1.2% of 310,000 active; Q8BHY3; HEK293 TMEM16A/YFP iodide influx fluorescence, ionomycin; AID 588511;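 active means ratio plate-corrected score three or more library SD toward inhibition, starting fluorescence score within five deviations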;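 further: score derived from kinetic fluorescence span divided by baseline fluorescence per well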
Target sequence (Q8BHY3 whole entry, looked up): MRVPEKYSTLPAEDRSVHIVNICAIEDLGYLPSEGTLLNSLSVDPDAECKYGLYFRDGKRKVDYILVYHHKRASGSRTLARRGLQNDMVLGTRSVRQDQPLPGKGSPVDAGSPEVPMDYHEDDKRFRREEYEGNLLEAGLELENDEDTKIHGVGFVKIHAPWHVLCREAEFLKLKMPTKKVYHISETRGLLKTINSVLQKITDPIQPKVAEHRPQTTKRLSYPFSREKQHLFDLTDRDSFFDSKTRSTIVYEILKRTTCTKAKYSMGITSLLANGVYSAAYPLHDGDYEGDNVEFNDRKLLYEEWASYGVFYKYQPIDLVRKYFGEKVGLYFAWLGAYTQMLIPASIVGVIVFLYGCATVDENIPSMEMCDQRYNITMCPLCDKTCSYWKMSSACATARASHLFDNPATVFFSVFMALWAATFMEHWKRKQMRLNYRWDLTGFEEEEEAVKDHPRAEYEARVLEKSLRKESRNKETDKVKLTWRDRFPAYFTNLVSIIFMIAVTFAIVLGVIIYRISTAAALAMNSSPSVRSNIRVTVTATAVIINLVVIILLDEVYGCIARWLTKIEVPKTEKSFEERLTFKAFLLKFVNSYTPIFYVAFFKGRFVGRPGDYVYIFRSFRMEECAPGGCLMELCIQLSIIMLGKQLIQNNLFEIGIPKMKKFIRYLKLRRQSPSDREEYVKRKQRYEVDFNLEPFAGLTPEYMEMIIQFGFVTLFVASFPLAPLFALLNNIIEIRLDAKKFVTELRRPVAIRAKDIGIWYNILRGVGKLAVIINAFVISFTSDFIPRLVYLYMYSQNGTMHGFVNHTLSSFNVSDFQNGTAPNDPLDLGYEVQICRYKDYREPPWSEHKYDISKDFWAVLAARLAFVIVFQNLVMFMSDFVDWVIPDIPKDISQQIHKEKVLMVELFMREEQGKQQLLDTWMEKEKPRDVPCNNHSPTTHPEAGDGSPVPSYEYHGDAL
CRFBP-R2 block: antagonists of CRF-binding protein/CRF-R2 receptor complex. HEK293 CRF-R2/CRF-BP, CRF-induced calcium fluorescence. 0.59% of 350,000 active. inhibition, % at 11.8 µM;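 active means inhibition of the ligand-induced calcium signal above about 50% at the single tested concentration, limit read from the data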
TMEM16A act: activators or potentiators of mouse TMEM16A chloride channel; Q8BHY3; HEK293 TMEM16A/YFP-H148Q/I152L, iodide quench fluorescence; hits give low values; B-score at 10 µM; 0.3% of 340,000 active;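 active means fluorescence-ratio B-score plate-corrected deviation score at least 3 library SD below zero, with starting fluorescence score within 5 deviations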;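 further: channel opened by trigger with iodide after compound preincubation; score built on the fluorescence ratio of max minus min over baseline; more negative score means more quench and so TMEM16A activation or potentiation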
TAAR1 antag: human TAAR1 antagonism | inhibition, % at 3 µM | 1.5% of 360,000 active | Q96RJ0 | CHO RD-HGA16 TAAR1, Fluo-8 calcium fluorescence, antagonist | AID 624466;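 active means inhibition above a per-plate cutoff, the mean inhibition of test compounds on that plate plus 3 SD, cut at about 49% in these data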
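Material: RD-HGA16 CHO cells with stable hTAAR1 and Gα16; Dosing: single nominal final test compound concentration of 3 µM; Schedule: seeding 17-24 h prior, 75-min 37 °C, 30-min RT dye loading; Detection: kinetic Fluo-8 calcium fluorescence measurement; Measure: % inhibition from peak post-agonist over basal fluorescence ratio; Benchmarks: vehicle and agonist controls.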
CRFR2-BP ag: CRF-BP/CRF-R2 complex agonism; HEK293 CRF-R2/CRF-BP, calcium dye fluorescence (FLIPR); percent of saturating CRF peptide response; activation, % at 13.2 µM; 0.46% of 350,000 active; AID 588473;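 active means activation of at least 50%, plus an integration ratio under a set limit after plate pattern correction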
TAAR1 agonist: agonists of human TAAR1; Q96RJ0; activation, % at 3 µM; 0.99% of 360,000 active; AID 624467; CHO RD-HGA16 TAAR1, Fluo-8 calcium fluorescence; vehicle wells 0%, saturating PEA agonist 100%;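 active means activation above the mean activation of all test compounds in the run plus 3 SD, cut at about 38% in these data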
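Repeats: no replicates (n 1) | Material: CHO-derived RD-HGA16 cells with stable Gα16 and human TAAR1 | Technique: Kinetic Fluo-8 calcium fluorescence | Schedule: 17-24 h seeding, 75 min 37 °C dye, 30 min RT | Evaluation: % activation from peak over basal fluorescence ratio, DMSO-to-PEA scaled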
TAAR1 ag conf: confirmation of human TAAR1 agonists | 82% of 2,400 active | shares compounds with TAAR1 agonist | activation, % at 3 µM | CHO RD-HGA16 TAAR1, Fluo-8 calcium fluorescence; scaled: DMSO 0%, maximal phenethylamine 100%;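 active means activation above a cutoff set at the run's mean compound activation plus 3 SD, cut at about 39% in these data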
Ga16 nonsel ag: nonselective agonism, TAAR1 counter-screen; CHO-Ga16 parental, Fluo-8 calcium fluorescence; normalized to maximal ATP response, DMSO zero; activation, % at 3 µM; shares compounds with TAAR1 agonist; 50% of 2,400 active;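 active means activation above the run cutoff, the mean activation over all tested wells plus 3 SD, cut at about 12% in these data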
TAAR1 desensitize: counter-screen for human TAAR1 agonists: agonists that desensitize TAAR1. CHO RD-HGA16 hTAAR1, Fluo-8 calcium, beta-PEA response inhibition. shares compounds with TAAR1 agonist. inhibition, % at 3 µM. 46% of 2,400 active. AID 651951;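 active means inhibition above the run cutoff, the mean inhibition of all test compounds plus 3 SD, cut at about 49% in these data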;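 further: beta-PEA stimulus applied at its EC80; loss of beta-PEA calcium signal after compound pretreatment read as receptor desensitization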
Ga16 nonsel ant: nonselective Ga16 antagonism, counter-screen; shares compounds with TAAR1 agonist; CHO-Ga16 ATP-induced calcium, Fluo-8 fluorescence; inhibition, % at 3 µM; 39% of 2,400 active;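 active means inhibition above the plate's mean compound inhibition plus 3 SD, computed per plate, cut at about 22% in these data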
Numbers stand for hits; i = inactive; nt = no result shown. Sampled rows, rich in hits. Any-hit rate of the full collection: about 3.9%.

SMILES | TMEM16A inh | CRFBP-R2 block | TMEM16A act | TAAR1 antag | CRFR2-BP ag | TAAR1 agonist | TAAR1 ag conf | Ga16 nonsel ag | TAAR1 desensitize | Ga16 nonsel ant
S=c1nc(NCCc2ccccc2Cl)c2ccccc2[nH]1 | i | i | nt | i | i | 51.6 | i | i | i | 22.3
Cc1ccc2nc(NCc3ccccc3)[nH]c2c1 | i | i | i | i | i | 43.1 | 65.9 | i | i | i
COc1ccc(/C(C)=N/NC(=O)c2nnn(-c3nonc3N)c2-c2cccs2)cc1 | i | i | i | i | i | 45.7 | 80.6 | 55.1 | i | i
c1cnc(-c2noc(CN3CCN(C4CCCC4)CC3)n2)cn1 | i | i | i | i | i | i | nt | nt | nt | nt
NC(Cc1ccc(Cl)cc1)c1csc(Nc2ccc(-c3ccccc3)nn2)n1 (stereo unspecified) | nt | nt | nt | 49.4 | nt | 62.5 | i | 25.1 | i | 40.4
Cn1c(=O)c(C(=O)NNC(=O)c2ccccc2F)c(O)c2ccccc21 | i | i | i | i | 50.8 | 47.9 | 60.4 | 42.6 | i | 22.4
C/C(=N\Nc1ncnc2sc(C)c(C)c12)c1ccccn1 | i | i | i | 104 | 64 | 135 | 95 | 95 | 84 | 86
COc1ccc(C2C=C(c3ccccc3)Nc3ncnn32)cc1 (stereo unspecified) | i | i | i | i | i | i | nt | nt | nt | nt
Cc1ccc(/C=C/S(=O)(=O)Nc2ccc(C)cc2)cc1 | i | i | i | i | i | i | nt | nt | nt | nt
Cc1cc(C)nc(N2CCCC(C(=O)Nc3cccc(Cl)c3)C2)n1 (stereo unspecified) | i | i | i | i | i | i | nt | nt | nt | nt
COc1ccc2c(c1)c(C(=O)CN1CCc3ccccc3C1)c(C)n2C | i | i | i | i | i | 69 | 86 | i | i | i
Cc1cccc(N2CCN(C(c3ccccc3)c3nnnn3C(C)(C)C)CC2)c1C (stereo unspecified) | i | i | i | i | i | i | nt | nt | nt | nt
CN(C(=O)c1cccc(NC(=O)Cc2cccc(NC(=O)C3CCN(C(=O)C4CCCC4)CC3)c2)c1)C1CC1 | nt | i | nt | i | i | i | nt | nt | nt | nt
O=C(Nc1nc(-c2ccccc2)c(C(=O)c2ccccc2)s1)c1ccc(S(=O)(=O)N2CCCC2)cc1 | i | i | i | i | i | i | nt | nt | nt | nt
Cc1ccccc1OCc1n(CC(=O)OC2CC(C)CCC2C(C)C)c2ccccc2[n+]1C (stereo unspecified) | 100 | i | i | i | i | 46.6 | 86.5 | 23.5 | 86.6 | 47.7
Cc1ccc(C)c(NC(=S)N(C)CCc2ccccn2)c1 | i | i | i | i | i | 44.8 | 38.7 | i | i | i
Cc1cc(C)nc(SCCN(C)C)n1 | i | i | i | i | i | i | nt | nt | nt | nt
Cc1ccc(C(C)C)c(OCCN(C)C)c1 | i | i | i | i | i | i | nt | nt | nt | nt
Cc1ccccc1CC1CCN(CCCNC(=O)Nc2ccccc2)CC1 | i | i | i | i | i | i | nt | nt | nt | nt
CCc1ccc(C(=O)CSc2nc3ccccc3c(=O)[nH]2)cc1 | i | i | i | i | i | i | nt | nt | nt | nt
COc1ccc(-c2csc(C(O)c3ccc(F)c(F)c3)n2)cc1 (stereo unspecified) | nt | nt | nt | 77.3 | nt | 57.3 | 51.5 | 33.2 | 70.1 | 53.2
CCOC(=O)C(NC(C)=O)(N1CCc2ccccc2C1)C(F)(F)F (stereo unspecified) | i | i | i | 92.5 | i | 102.8 | 107.6 | i | 98.3 | i
O=S(=O)(NCCc1ccccc1)c1ccc(F)cc1 | i | i | i | 64.2 | i | 72.9 | 85.9 | i | 79.5 | i
O=C(c1ccco1)N1CCN(Cc2cc(=O)c(OCc3ccc([N+](=O)[O-])cc3)co2)CC1 | i | i | i | i | i | i | nt | nt | nt | nt
CN(CCc1ccccn1)C(=S)Nc1ccc(Cl)c(Cl)c1 | i | i | i | i | i | i | nt | nt | nt | nt
SMILES | TMEM16A inh | CRFBP-R2 block | TMEM16A act | TAAR1 antag | CRFR2-BP ag | TAAR1 agonist | TAAR1 ag conf | Ga16 nonsel ag | TAAR1 desensitize | Ga16 nonsel ant
OC[C@H]1O[C@H](OC[C@H]2O[C@H](OC[C@H]3O[C@H](O[C@]4(CO)O[C@H](CO)[C@@H](O)[C@@H]4O)[C@H](O)[C@@H](O)[C@@H]3O)[C@H](O)[C@@H](O)[C@H]2O)[C@H](O)[C@@H](O)[C@H]1O | i | i | i | i | i | i | nt | nt | nt | nt
CCCCNc1ccc2c(c1)C1CC2CCN1C(=O)OCc1ccccc1 (stereo unspecified) | nt | i | i | i | i | i | nt | nt | nt | nt
CN1OC[C@@H]2CN(Cc3ccc4c(c3)OCO4)[C@H](c3ccc(N4CCCCC4)cc3)C[C@@H]21 | nt | nt | nt | i | nt | i | nt | nt | nt | nt
O=C(CC12CC3CC(CC(C3)C1)C2)Nc1ccccc1N1CCOCC1 | i | i | i | i | i | i | nt | nt | nt | nt
CC(CNC(=O)C1CCCCC1C(=O)O)c1ccccc1 (stereo unspecified) | i | i | i | nt | i | nt | nt | i | nt | i
O=C(NCCc1ccccc1)c1ccc(=O)oc1 | i | i | i | i | i | 61.3 | 66.8 | 13.8 | i | i
COc1ccc(NC(=O)CN(C)C(=O)c2ccc(NS(=O)(=O)c3ccc(F)cc3)cc2)cc1 | i | i | i | i | i | i | nt | nt | nt | nt
O=C(Nc1ccncc1)Nc1cccc(Cl)c1 | i | i | i | i | i | 59 | 86 | 16 | 52 | i
CCN1CCN(c2cc(SC(C)C)nc(-c3ccc(OC)cc3)n2)CC1 | nt | i | i | i | i | 46 | 74 | 19 | i | i
COc1ccc(-c2nc(CSCC(=O)N3CCc4ccccc4C3)c(C)o2)cc1OC | i | i | i | i | i | 68 | 94 | i | 60 | i
CCCOc1ccc(C(=O)NC(=S)NNC(=O)c2c(-c3ccccc3)noc2C)cc1 | 100 | i | i | 108 | 145 | 176 | 141 | 108 | 101 | 94
Cc1cc(C(=O)NCc2ccccc2F)c2ccccc2n1 | i | i | i | i | i | i | nt | nt | nt | nt
CN(CCc1ccccc1)C(=O)c1[nH]c(C(F)(F)F)nc1-c1ccccc1 | nt | nt | nt | i | nt | 70 | 77 | i | i | i
O=C(Nc1ccccc1)Nc1ccncc1 | i | i | i | 53 | i | 82 | 97 | i | 86 | i
COCCn1nnnc1C(c1ccc(O)c(OC)c1)N1CCc2ccccc2C1 (stereo unspecified) | i | i | i | 84.2 | i | 86.1 | 103.3 | i | 96.8 | i
COc1ccc(CCNS(=O)(=O)c2ccc(-c3ccc(=O)[nH]n3)o2)cc1OC | i | i | i | i | i | i | nt | nt | nt | nt
Cc1ccc(Nc2nc3nonc3[nH]c2=O)cc1C | i | i | i | i | i | i | nt | nt | nt | nt
O=C1C2C3C=CC(C3)C2C(=O)N1CCN1CCN(Cc2ccc([N+](=O)[O-])cc2)CC1 (stereo unspecified) | i | i | i | i | i | i | nt | nt | nt | nt

Bioassay records from PubChem.
